Sampled rows, rich in hits. Any-hit rate of the full collection: about 3.7%.
hERG rescue: hERG (human) protection from proarrhythmic block | Q12809 | CHO-hERG, FluxOR thallium flux, dofetilide IC70 present | activation (rescue from dofetilide block), less the hit threshold, % at 10 µM | 310,000 tested, 0.51% active;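 active means activation above the mean of controls blocked by dofetilide plus 5 SD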;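 further: thallium influx through hERG after potassium depolarization seen as dye fluorescence rise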
KCNK9 block: inhibitors of human KCNK9 two-pore domain potassium channel. 310,000 tested, 1.2% active. B-score at 10 µM. HEK293 KCNK9, FluxOR thallium flux fluorescence; active compounds read low. Q9NPC2;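 active means ratio B-score over 3 SD below the library mean, with starting fluorescence within 5 SD of its mean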;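 further: negative B-score means less thallium flux so channel inhibition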
Target sequence (Q9NPC2 whole entry, looked up, the tested form may be a part): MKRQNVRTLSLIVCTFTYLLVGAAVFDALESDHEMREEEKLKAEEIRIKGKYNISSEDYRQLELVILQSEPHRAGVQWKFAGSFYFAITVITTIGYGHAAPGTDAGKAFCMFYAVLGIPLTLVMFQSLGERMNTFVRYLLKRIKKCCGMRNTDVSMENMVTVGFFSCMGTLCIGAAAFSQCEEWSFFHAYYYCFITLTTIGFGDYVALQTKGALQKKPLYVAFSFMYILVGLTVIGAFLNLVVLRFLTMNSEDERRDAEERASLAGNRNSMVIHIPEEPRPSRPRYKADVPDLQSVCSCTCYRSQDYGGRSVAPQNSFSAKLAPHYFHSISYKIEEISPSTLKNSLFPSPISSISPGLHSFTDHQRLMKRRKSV
Kir21 block: inhibitors of mouse Kir2.1 inward-rectifier potassium channel. P35561. HEK293-Kir2.1, FluxOR thallium flux fluorescence; active compounds read low. B-score at 10 µM. 310,000 tested, 0.85% active. AID 1672;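 active means fluorescence ratio B-score at or below minus 3 SD of library scores, with starting-brightness B-score within 2 SD, cut at about -4.2 in these data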;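 further: channel flux triggered by added potassium and thallium sulfate stimulus; B-score of peak minus minimum fluorescence over baseline after thallium stimulus; more negative B-score means stronger Kir2.1 block with less thallium influx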
KCNQ1 block: human KCNQ1 channel inhibition; P51787; B-score at 10 µM; CHO-K1 KCNQ1, FluxOR thallium flux fluorescence; active compounds read high; AID 2642; 310,000 tested, 1.3% active;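 active means compounds whose thallium flux B-score, printed positive for inhibition, exceeds three library SD while starting fluorescence stays within three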;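 further: channel opened by potassium depolarization with thallium stimulus after 20 min compound exposure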
KCNK3 block: human KCNK3 channel inhibition, primary screen. O14649. CHO-KCNK3 thallium flux, FluxOR fluorescence; active compounds read low. B-score at 10 µM. 340,000 tested, 0.84% active. AID 602410;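 active means B-score under library mean minus 4 SD, starting fluorescence ratio at most library mean plus 5 SD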;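 further: more negative B-score means stronger inhibition of thallium flux through KCNK3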
KCNQ1 act: human KCNQ1 channel potentiation or activation; P51787; CHO-K1 KCNQ1, thallium flux FluxOR fluorescence; active compounds read high; B-score at 10 µM; 310,000 tested, 0.35% active; AID 2648;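 active means fluorescence ratio B-score, a plate-corrected score, at least three library SD, with initial intensity B-score within 5 SD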
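System: Stable KCNQ1 CHO-K1 line | Incubation: 90 min dye loading and 20 min compound exposure, both at room temperature | Measure: Ratio B score | Medium: Assay buffer for compound exposure, DMSO matched across wells | Compound dosing: Single-concentration screen | Probe or stimulus: K+/Tl+ depolarizing stimulus | Measured by: Kinetic FluxOR fluorescence, 10 s baseline plus 110 s post-stimulus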
KCNK9 block conf: confirmation of human KCNK9 potassium channel inhibitors. shares compounds with KCNK9 block. HEK293 KCNK9 cells, FluxOR thallium flux fluorescence. inhibition, % at 10 µM. 4,900 tested, 43% active. AID 492992;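 active means thallium signal inhibited by more than 5 SD of the compound-free buffer control wells, on both duplicate plates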;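 further: 0% = assay buffer control wells without compound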
Kir21 sel: selectivity of KCNK9 modulators against mouse Kir2.1; Kir2.1 cells, FluxOR thallium flux fluorescence; shares compounds with KCNK9 block; 4,900 tested, 4% active; inhibition, % at 10 µM; AID 492993;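 active means thallium signal drop more than 5 SD beyond the mean of the no-compound control wells, seen in both duplicate plates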;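 further: signal is fluorescence rise after thallium addition divided by baseline fluorescence; plate controls were assay buffer only for no effect and full block by chlorpromazine control for full effect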
HEK293 Tl ctr: non-induced cell nonspecific activity of KCNK9 modulators | inhibition, % at 10 µM | non-induced KCNK9-HEK293, FluxOR thallium flux | shares compounds with KCNK9 block | 4,900 tested, 40% active;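 active means thallium signal drop beyond 5 SD of the untreated control mean, on both duplicate plates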;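 further: plate controls were buffer only IC0 wells for no effect and SID17386958 at its maximal inhibitory level for full effect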
Starred values were filed as active, the others as inactive; i = inactive; . = no result shown.

SMILES	hERG rescue	KCNK9 block	Kir21 block	KCNQ1 block	KCNK3 block	KCNQ1 act	KCNK9 block conf	Kir21 sel	HEK293 Tl ctr
CSc1ncc(CN2CCCC(C(=O)c3cccc(Cl)c3)C2)cn1 (stereo unspecified)	-2	i	0.14	i	i	i	i	i	i
COC(=O)C1=C(c2cc3ccccc3s2)C[C@@H]2CC[C@H]1N2C(=O)N1CCC(C)CC1	-11	i	-0.9	i	i	i	i	i	i
CCCCn1c(=O)c(C=Nc2ccc(Cl)cc2)c(O)n(Cc2ccco2)c1=O	-2	i	1.5	i	i	i	i	i	i
Cc1c(Cl)cccc1NC(=S)N1CC2CC(C1)c1cccc(=O)n1C2 (stereo unspecified)	-4	i	1	i	i	30*	.	.	.
COC(=O)C1=C(c2ccc(OC(F)(F)F)cc2)C[C@@H]2CC[C@H]1N2C(=O)NCc1cc(C)oc1C(F)(F)F	.	.	.	.	i	.	.	.	.
c1ccc(CCCN2CCN(CCOC(c3ccccc3)c3ccccc3)CC2)cc1	-17	i	-2.2	i	i	i	i	i	i
CCCn1c(C)c(C(=O)c2cccc3ccccc23)c2ccccc21	.	.	.	.	-11*	.	.	.	.
Cc1cccc(N=C2c3cc([N+](=O)[O-])ccc3-c3c2cc([N+](=O)[O-])cc3[N+](=O)[O-])c1	.	.	.	.	i	.	.	.	.
Cc1ccc2c(CN3CC=C(c4ccccc4)CC3)cc(=O)oc2c1C	-13	i	2.3	i	i	i	i	i	i
CCOc1ccc(-c2c(C)n(-c3ccc(OCC)cc3)c3[n+]2CCCCC3)cc1	-18	-10*	-10*	9*	i	i	44%*	33%*	i
Cc1cccc(C(=O)Nc2ccc(Cl)cc2C(=O)c2ccccc2)c1	-10	-8.4*	0.15	i	i	i	32%*	i	31%*
O=C(COc1ccccc1Cl)N1CCCC(N2CCN(c3ccc(F)cc3)CC2)C1 (stereo unspecified)	-15	i	0.16	i	i	i	i	i	i
O=C(c1cc(F)ccc1F)C1CCCN(Cc2ccc3nonc3c2)C1 (stereo unspecified)	-5	i	0.24	i	i	i	i	i	i
O=C(O)C1CC2(Cl)C(Cl)=C(Cl)C1(Cl)C2(Cl)Cl (stereo unspecified)	.	.	.	.	i	.	.	.	.
CC(Cc1ccccc1)N1Cc2ccccc2C1 (stereo unspecified)	-10	i	1.7	i	i	i	.	.	.
c1ccc2c(CNC3CCCCC3)c[nH]c2c1	-8	-7.1*	0.01	i	.	i	.	.	.
O=C(c1ccc(Cl)cc1)C1CCCN(Cc2ccc3c(c2)OCCO3)C1 (stereo unspecified)	-8	i	-1.4	i	i	i	i	i	i
Cc1cccc(C2=NCC(=O)N(CC(=O)NCc3ccco3)c3sc4c(c32)CCCC4)c1	-7	-11*	-2	i	i	i	41%*	i	30%*
O=C(CCN1CC1)OCCOC(=O)CCN1CC1	.	.	.	.	i	.	.	.	.
Cc1nc2ccccc2c(=O)n1/N=C/c1cc(Br)cc(Br)c1O	-4	i	0.87	i	i	i	.	.	.
OC1/C(=C/c2ccccc2F)N2CCC1CC2 (stereo unspecified)	-9	i	0.97	i	i	i	.	.	.

Screening results deposited in PubChem BioAssay by Johns Hopkins Ion Channel Center.
